Data set [1] can be described thus: melting temperature; fluorescence melt of hairpins on a sequencing array, two-state fit, raised by 9.35 °C to match UV melts. Particulars: sodium 0.088 M. In outline:
(§1)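 Library hairpins on a sequenced MiSeq flow cell carried annealed Cy3 and quencher oligos, and their Cy3 fluorescence was imaged in 50 mM Na-HEPES pH 8.0 with 25 mM NaCl, in 2.5 °C steps up to 60 °C. Signals were normalised to Cy3 before quenching and to control constructs. Melting temperature and folding enthalpy were obtained from bootstrapped two-state fits, combined by inverse-variance weighting across four replicates, and the fitted temperatures were then raised by 9.35 °C to match UV melts.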

The nature of data set [2]: folding enthalpy; higher = less favourable; fluorescence melt of hairpins on a sequencing array, two-state fit. Conditions: sodium 0.088 M. In outline: as §1

On to GATCCCTCGAGGGATC ((((((....)))))), for which the Tm in data set [1] came out at 62 °C. Also, in data set [2], the folding enthalpy is -41.7 kcal/mol.

As to GAACCACGAAAGTGTTC (((.(((....)))))), the Tm in data set [1] was determined as 43.9 °C. The folding enthalpy in data set [2] is -13.8 kcal/mol.

GGAGTCCGAAAGGATCC (((.(((....)))))): the Tm in data set [1] was 47.8 °C. For the same sequence, in data set [2], the folding enthalpy is -21.6 kcal/mol.

As for GTCGATGGAAACGTTGAC (((.(.(....).).))), in data set [1], the Tm amounted to 34.6 °C. The folding enthalpy in data set [2] was -20.5 kcal/mol.

For the sequence GATCTTTGAAAGATC ((((((...)))))), the Tm in data set [1] is 38.1 °C. Also, the folding enthalpy in data set [2] was -25.8 kcal/mol.

On to GCGACGTATCGC ((((....)))), for which, in data set [1], the Tm was found to be 50.5 °C. Moreover, in data set [2], the folding enthalpy is -14.6 kcal/mol.

Consider GAAGTAGCGAAAGCTTTC (((..(((....)))))), for which the Tm in data set [1] worked out at 30.3 °C. Besides, the folding enthalpy in data set [2] is -9.46 kcal/mol.

For the sequence GATCATTGACATGATC ((((((....)))))), the Tm in data set [1] turned out to be 43.6 °C. Besides, the folding enthalpy in data set [2] is -24.1 kcal/mol.

With GGTGGCGGAAACGCCGTC (..((((....))))..), in data set [1], the Tm turned out to be 45.1 °C. Further, the folding enthalpy in data set [2] was -10.1 kcal/mol.

In the case of GATCCTTTCAGGATC ((((((...)))))), in data set [1], the Tm amounted to 57.4 °C. Also, the folding enthalpy in data set [2] was -41.3 kcal/mol.

On to CGAGCGGAAACGCACTCG ((((((....)))..))), for which the Tm in data set [1] is 37.6 °C. In addition, in data set [2], the folding enthalpy was -15.8 kcal/mol.

On to GGGGAGCGAAAGCTGCCC (((.(((....))).))), for which, in data set [1], the Tm came to 68.8 °C. Moreover, the folding enthalpy in data set [2] is -23.8 kcal/mol.

Consider GTGGCCGAAAGGCGCAC ((((((....))).))), for which the Tm in data set [1] came to 56.3 °C. The folding enthalpy in data set [2] is -13.9 kcal/mol.

For the sequence GCGGTGTCGAAAGACCGC (((..(((....)))))), in data set [1], the Tm was 58.9 °C. Also, in data set [2], the folding enthalpy was -30.4 kcal/mol.

As to GCTCTCGAAAGAGCAAGC ((((((....)))..))), the Tm in data set [1] amounted to 42.9 °C. Besides, in data set [2], the folding enthalpy was -12.2 kcal/mol.

GACGCCGGAAACGGCATC ((.((((....)))).)): the Tm in data set [1] was determined as 43.4 °C. Besides, the folding enthalpy in data set [2] was -11.4 kcal/mol.

Regarding GCTTGATCGAAAGATAGC (((..(((....)))))), the Tm in data set [1] was 29.4 °C. Further, the folding enthalpy in data set [2] was -17.7 kcal/mol.

On to GATCCATGCTTGGATC ((((((....)))))), for which the Tm in data set [1] is 55.1 °C. The folding enthalpy in data set [2] is -43.6 kcal/mol.

As for GACTTTGGAAACGAAGTC (((((.(....).))))), the Tm in data set [1] came to 44.6 °C. Besides, the folding enthalpy in data set [2] is -29.4 kcal/mol.

In the case of GGTCGTGCGAAAGCAACC (((..(((....)))))), the Tm in data set [1] came out at 27.6 °C. In addition, the folding enthalpy in data set [2] is -8.03 kcal/mol.

For the sequence GTAGGCCGAAAGGCGTAC (((.(((....))).))), in data set [1], the Tm was 62.4 °C. Further, the folding enthalpy in data set [2] is -26.5 kcal/mol.

With GCGTTGGACGC ((((...)))), the Tm in data set [1] was determined as 52.7 °C. Also, the folding enthalpy in data set [2] was -19.5 kcal/mol.

Take GTGGCGACGAAAGTCCAC (((..(((....)))))): the Tm in data set [1] was 42.8 °C. The folding enthalpy in data set [2] is -17.3 kcal/mol.

GCCTAGGGAAACCTAAGC ((.((((....)))).)): the Tm in data set [1] is 31.6 °C. For the same sequence, the folding enthalpy in data set [2] is -14.7 kcal/mol.

In the case of GATCCTAGTAGGATC ((((((...)))))), the Tm in data set [1] was found to be 52.4 °C. For the same sequence, in data set [2], the folding enthalpy was -34.1 kcal/mol.

Take GATCCTGTCGAGGATC ((((((....)))))): the Tm in data set [1] turned out to be 57.2 °C. In addition, in data set [2], the folding enthalpy is -36.3 kcal/mol.

Consider GACATCGCGAAAGCGGTC (((..(((....)))))), for which the Tm in data set [1] worked out at 34.8 °C. Moreover, the folding enthalpy in data set [2] is -11.6 kcal/mol.

Turning to GGTCACGAAAGTGCTACC ((((((....)))..))), in data set [1], the Tm was 36.3 °C. In addition, in data set [2], the folding enthalpy is -15.6 kcal/mol.

GGCTGTGGAAACGCAGCC (((((.(....).))))): in data set [1], the Tm turned out to be 63.4 °C. Besides, the folding enthalpy in data set [2] was -48.6 kcal/mol.

For the sequence GTTTAACGAAAGTTGAAC (((.(((....))).))), in data set [1], the Tm came out at 44.7 °C. Besides, the folding enthalpy in data set [2] was -29.9 kcal/mol.

Consider GATCAACCTCTTGATC ((((((....)))))), for which, in data set [1], the Tm is 43.5 °C. The folding enthalpy in data set [2] was -30.3 kcal/mol.

Consider GTCGCCGAAAGGCGGAC ((((((....))).))), for which, in data set [1], the Tm came out at 58 °C. Also, the folding enthalpy in data set [2] was -11.2 kcal/mol.

GATCCGCTCTCGGATC ((((((....)))))): in data set [1], the Tm stood at 60 °C. Further, the folding enthalpy in data set [2] is -33.8 kcal/mol.

In the case of GCAAGGCGAAAGCTTAGC ((.(.((....)).).)), the Tm in data set [1] is 38.8 °C. In addition, the folding enthalpy in data set [2] is -13.6 kcal/mol.

Turning to GATCTAAGTGTAGATC ((((((....)))))), the Tm in data set [1] turned out to be 39.3 °C. Besides, the folding enthalpy in data set [2] is -28.5 kcal/mol.

Regarding GGCGTTGCGAAAGCAGCC (((..(((....)))))), the Tm in data set [1] was found to be 63.1 °C. Besides, the folding enthalpy in data set [2] was -32.3 kcal/mol.

For the sequence GCGAAATATCGC ((((....)))), the Tm in data set [1] was determined as 45.2 °C. Also, in data set [2], the folding enthalpy was -18.6 kcal/mol.

(Values after the array DNA melting data of Ke et al. (doi:10.1101/2024.01.08.574731).)
